From ChEMBL document CHEMBL1151164, “New prostanoids with cytotoxic activity from Taiwanese octocoral Clavularia viridis” (J Nat Prod, 2004)

Experiments:
[1] = system: HT-29; test: Cytotoxicity against human HT-29 cells after 72 hrs by SRB assay; type: functional, cell-based; conditions: HT-29, 48 h, in the assay text read “48 hrs” for “72 hrs”
How it was run: (§1)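 Cells seeded in RPMI 1640 with 5% FBS at 37 °C, 5% CO2; after 24 h, two plates per line fixed in situ with TCA as time-zero. Drug added, then 48 h further incubation at 37 °C. Fixed with cold TCA, stained with 0.4% w/v SRB in 1% acetic acid, bound dye solubilized in 10 mM trizma base, absorbance 515 nm. IC50 = concentration halving absorbance versus untreated cells.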

[2] = system: PC-3; test: Cytotoxicity against human PC3 cells after 72 hrs by SRB assay; type: functional, cell-based; conditions: PC-3, 48 h, in the assay text read “48 hrs” for “72 hrs”; how it was run: as §1

| SMILES | IC50 [1] | IC50 [2] |
| --- | --- | --- |
| CCCCC/C=C\C[C@]1(O)C=CC(=O)/C1=C/C=C\CCCC(=O)OC | 6 µM | 7.2 µM |
| CCCCC/C=C\C[C@]1(O)C=CC(=O)/C1=C/C=C/CCCC(=O)OC | 4.1 µM | 5.4 µM |
| CCCCC/C=C\C[C@]1(O)C=CC(=O)/C1=C\C=C\CCCC(=O)OC | 7.9 µM | 3.9 µM |
| CCCCC/C=C\C[C@@]1(O)C=C(Br)C(=O)/C1=C\C=C\CCCC(=O)OC [BROMOCLAVULONE III] | 0.5 µM | 0.5 µM |
| CCCCC/C=C\C[C@@]1(O)C=C(Br)C(=O)/C1=C/C=C/CCCC(=O)OC [BROMOVULONE II] | 5.4 µM | 5.6 µM |
| CCCCC/C=C\C[C@@]1(O)C=C(Cl)C(=O)/C1=C/C=C/CCCC(=O)OC [CHLOROVULONE III] | 2.7 µM | 1.9 µM |
| CCCCC/C=C\C[C@@]1(O)C=C(Cl)C(=O)/C1=C\C=C\CCCC(=O)OC [CHLOROVULONE II] |  | 0.8 µM |
| CCCCC/C=C\C[C@]1(OC(C)=O)C=CC(=O)/C1=C/C=C/CCCC(=O)OC [CLAVIRIDENONE E] | > 10 µM | 3.5 µM |
| CCCCC/C=C\C[C@@]1(O)C=C(I)C(=O)/C1=C\C=C\CCCC(=O)OC [IODOVULONE III] | > 10 µM | 6.7 µM |
| CCCCC/C=C\C[C@@]1(O)C=C(I)C(=O)/C1=C/C=C/CCCC(=O)OC [IODOVULONE II] | 6.5 µM | 3.9 µM |
